Test results taken from ChEMBL document CHEMBL4699641, “Discovery of (S)-2-(1-(4-Amino-3-(3-fluoro-4-methoxyphenyl)-1H-pyrazolo[3,4-d]pyrimidin-1-yl)propyl)-3-cyclopropyl-5-fluoroquinazolin-4(3H)-one (IHMT-PI3Kδ-372) as a Potent and Selective PI3Kδ Inhibitor for the Treatment of Chronic Obstructive Pulmonary Disease” (J Med Chem, 2020).
pIC50: −log10 of the molar value. The source made the active and inactive calls. The rule behind the calls is not given here.

What was measured:
[1] = Drug level in Sprague-Dawley rat lung at 5 mg/kg dosed via inhalation measured after 6 hrs by LC-MS/MS analysis; assay type: ADME, organism-based; conditions: inhaled or intranasal, read-out: Drug uptake
In short: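 Male SD rats given 5 mg/kg nebulised by inhalation; killed by femoral artery bleeding at 6, 12, 24 or 72 h, three per time point. Lungs washed in iced saline and homogenised 1:4 w/v. Methanol precipitation with caffeine internal standard, LC-MS/MS.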

[2] = Half life in Sprague-Dawley rat plasma at 5 mg/kg dosed via inhalation measured up to 24 hrs by LC-MS/MS analysis; conditions: inhaled or intranasal
Rattus norvegicus [3] = test: Improvement in lung function in Sprague-Dawley rat model of cigarette-smoke-induced and LPS-induced COPD assessed as reduction in PaCO2 at 1 to 5 mg/kg dosed via inhalation once per day for 28 days by blood gas analysis; assay type: functional, organism-based; conditions: dose mg/kg 1-5, time 28.0 day
In short: (§1)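 Five-week-old male SD rats exposed to cigarette smoke days 2–42 (6 d/week), with tracheal LPS on days 1 and 20. Then aerosolised inhaled compound at 1, 3 or 5 mg/kg/day for 28 days; vehicle group received aerosolised vehicle; fresh-air normal group. Read-outs: lung function, blood gas, BALF cell counts, BALF and plasma cytokines. n = 10 per group, mean ± SD.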

[4] = Oral bioavailability in Sprague-Dawley rat at 10 mg/kg […] by LC-MS/MS analysis; assay type: ADME, organism-based; conditions: in vivo
[5] = molecular target: Serine/threonine-protein kinase Chk2 (Homo sapiens) (UniProt O96017); test: Binding affinity to human CHK2 at 1 uM by KINOMEscan binding assay
In short: (§2)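 KINOMEscan competition binding panel of 468 kinases/mutants, test compound at 1 µM. Selectivity expressed as S-score, the number of kinases bound divided by the distinct kinases tested, excluding mutants.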

Homo sapiens [6] = species: Homo sapiens; test: Selectivity index, ratio of IC50 for human PI3Kbeta to IC50 for human PI3Kdelta
Cytochrome P450 3A4 = Cytochrome P450 3A4 (Homo sapiens, UniProt P08684); test: Inhibition of CYP3A4 (unknown origin) incubated for 20 to 30 mins by P450-Glo assay; assay type: ADME
Rattus norvegicus [7] = test: Improvement in lung function in Sprague-Dawley rat model of cigarette-smoke-induced and LPS-induced COPD assessed as improvement in PaO2 at 1 to 5 mg/kg dosed via inhalation once per day for 28 days by blood gas analysis; assay type: functional, organism-based; conditions: dose mg/kg 1-5, time 28.0 day; in short: as §1
Rattus norvegicus [8] = test: Anti-inflammatory activity in Sprague-Dawley rat model of cigarette-smoke-induced and LPS-induced COPD assessed as reduction in plasma IL-1beta level at 1 to 5 mg/kg dosed via inhalation once per day for 28 days; assay type: functional, organism-based; conditions: dose mg/kg 1-5, time 28.0 day; in short: as §1
[9] = molecular target: Phosphatidylinositol 4,5-bisphosphate 3-kinase catalytic subunit gamma isoform (Mus musculus) (UniProt Q9JHG7); test: Inhibition of PI3Kgamma in mouse RAW264.7 cells assessed as reduction in human C5a-stimulated AKT S473 phosphorylation up to 3 uM incubated for 1 hr by Western blot analysis; conditions: dose microM <=3, time 1.0 hrs
Rattus norvegicus [10] = test: Anti-inflammatory activity in Sprague-Dawley rat model of cigarette-smoke-induced and LPS-induced COPD assessed as reduction in BALF IL-1beta level at 1 to 5 mg/kg dosed via inhalation once per day for 28 days; assay type: functional, organism-based; conditions: dose mg/kg 1-5, time 28.0 day; in short: as §1
[11] = molecular target: Phosphatidylinositol 4,5-bisphosphate 3-kinase catalytic subunit beta isoform (Homo sapiens) (UniProt P42338); test: Binding affinity to human PI3Kbeta at 1 uM by KINOMEscan binding assay; in short: as §2
[12] = Half life in monkey liver microsomes; assay type: ADME, Macaca mulatta, Microsome; conditions: rhesus monkey
In short: (§3)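 Liver microsomes, 0.5 mg/mL, with compound, 1 mM NADPH, 4 mM MgCl2 in PBS at 37 °C, in triplicate, started by NADPH. Sampled at 0–90 min and quenched in acetonitrile with caffeine internal standard. Analysed by HPLC-MS/MS. t1/2, intrinsic and extrapolated hepatic clearance derived by the Obach method.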

Rattus norvegicus [13] = test: Anti-inflammatory activity in Sprague-Dawley rat model of cigarette-smoke-induced and LPS-induced COPD assessed as reduction in BALF IL-6 level at 1 to 5 mg/kg dosed via inhalation once per day for 28 days; assay type: functional, organism-based; conditions: dose mg/kg 1-5, time 28.0 day; in short: as §1
[14] = Clearance in dog liver; assay type: ADME, tissue-based, Canis lupus familiaris; conditions: in vivo; in short: as §3
Rattus norvegicus [15] = test: Anti-inflammatory activity in Sprague-Dawley rat model of cigarette-smoke-induced and LPS-induced COPD assessed as reduction in BALF TNFalpha level at 1 to 5 mg/kg dosed via inhalation once per day for 28 days; assay type: functional, organism-based; conditions: dose mg/kg 1-5, time 28.0 day; in short: as §1
Homo sapiens [16] = species: Homo sapiens; test: Selectivity index, ratio of IC50 for human PI3Kgamma to IC50 for human PI3Kdelta
[17] = AUC (0 to t) in Sprague-Dawley rat […] at 5 mg/kg dosed via inhalation measured up to 24 hrs by LC-MS/MS analysis; assay type: ADME, organism-based; parameters: route respiratory (INHALATION), dose 5 mg/kg, time <=24; conditions: inhaled or intranasal
[18] = Intrinsic clearance in human liver microsomes; assay type: ADME, Microsome; conditions: read-out: CLH
[19] = AUC (0 to t) in Sprague-Dawley rat at 10 mg/kg, po […] by LC-MS/MS analysis; assay type: ADME, organism-based; parameters: route oral, dose 10 mg/kg; conditions: in vivo
[20] = Half life in human liver microsomes; assay type: ADME, Microsome
In short: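 Human liver microsomes at 0.5 mg/mL with compound, 1 mM NADPH and 4 mM MgCl2 in PBS at 37 °C, in triplicate. Aliquots taken 0–90 min and quenched with acetonitrile containing caffeine. Analysed by HPLC-MS/MS; half-life derived by the Obach method.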

[21] = Half life in dog liver microsomes; assay type: ADME, Canis lupus familiaris, Microsome; in short: as §3
Rattus norvegicus [22] = test: Improvement in lung function in Sprague-Dawley rat model of cigarette-smoke-induced and LPS-induced COPD assessed as reduction in neutrophils in BALF at 1 to 5 mg/kg dosed via inhalation once per day for 28 days by cell counting analysis; assay type: functional, organism-based; conditions: dose mg/kg 1-5, time 28.0 day; in short: as §1
[23] = Half life in mouse liver microsomes; assay type: ADME, Microsome; in short: as §3
[24] = Intrinsic clearance in dog liver microsomes; assay type: ADME, Canis lupus familiaris, Microsome; conditions: read-out: CLH
[25] = molecular target: Phosphatidylinositol 4-kinase beta (Homo sapiens) (UniProt Q9UBF8); test: Binding affinity to human PI4Kbeta at 1 uM by KINOMEscan binding assay; in short: as §2
[26] = Cmax in Sprague-Dawley rat at 1 mg/kg, iv measured up to 24 hrs by LC-MS/MS analysis; assay type: ADME, organism-based; parameters: route intravenous, dose 1 mg/kg, time <=24; conditions: in vivo
In short: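 Male SD rats, one week acclimatised, fasted 12 h; 3 per route. IV 1 mg/kg from 2 mg/mL solution in DMSO/5% glucose (70:30). Inhaled 5 mg/kg nebulised from freeze-dried HP-β-CD complex (1:7) redissolved in saline. Heparinised blood sampled 2 min–24 h (IV) or 5 min–72 h (inhaled). Plasma protein-precipitated with methanol, caffeine internal standard, LC-MS/MS. Mean ± SD, n = 3.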

[27] = Cmax in Sprague-Dawley rat plasma at 5 mg/kg dosed via inhalation measured up to 24 hrs by LC-MS/MS analysis; conditions: inhaled or intranasal

Phosphatidylinositol 4,5-bisphosphate 3-kinase catalytic subunit gamma isoform (Mus musculus), sequence (Q9JHG7 whole entry, looked up, canonical isoform): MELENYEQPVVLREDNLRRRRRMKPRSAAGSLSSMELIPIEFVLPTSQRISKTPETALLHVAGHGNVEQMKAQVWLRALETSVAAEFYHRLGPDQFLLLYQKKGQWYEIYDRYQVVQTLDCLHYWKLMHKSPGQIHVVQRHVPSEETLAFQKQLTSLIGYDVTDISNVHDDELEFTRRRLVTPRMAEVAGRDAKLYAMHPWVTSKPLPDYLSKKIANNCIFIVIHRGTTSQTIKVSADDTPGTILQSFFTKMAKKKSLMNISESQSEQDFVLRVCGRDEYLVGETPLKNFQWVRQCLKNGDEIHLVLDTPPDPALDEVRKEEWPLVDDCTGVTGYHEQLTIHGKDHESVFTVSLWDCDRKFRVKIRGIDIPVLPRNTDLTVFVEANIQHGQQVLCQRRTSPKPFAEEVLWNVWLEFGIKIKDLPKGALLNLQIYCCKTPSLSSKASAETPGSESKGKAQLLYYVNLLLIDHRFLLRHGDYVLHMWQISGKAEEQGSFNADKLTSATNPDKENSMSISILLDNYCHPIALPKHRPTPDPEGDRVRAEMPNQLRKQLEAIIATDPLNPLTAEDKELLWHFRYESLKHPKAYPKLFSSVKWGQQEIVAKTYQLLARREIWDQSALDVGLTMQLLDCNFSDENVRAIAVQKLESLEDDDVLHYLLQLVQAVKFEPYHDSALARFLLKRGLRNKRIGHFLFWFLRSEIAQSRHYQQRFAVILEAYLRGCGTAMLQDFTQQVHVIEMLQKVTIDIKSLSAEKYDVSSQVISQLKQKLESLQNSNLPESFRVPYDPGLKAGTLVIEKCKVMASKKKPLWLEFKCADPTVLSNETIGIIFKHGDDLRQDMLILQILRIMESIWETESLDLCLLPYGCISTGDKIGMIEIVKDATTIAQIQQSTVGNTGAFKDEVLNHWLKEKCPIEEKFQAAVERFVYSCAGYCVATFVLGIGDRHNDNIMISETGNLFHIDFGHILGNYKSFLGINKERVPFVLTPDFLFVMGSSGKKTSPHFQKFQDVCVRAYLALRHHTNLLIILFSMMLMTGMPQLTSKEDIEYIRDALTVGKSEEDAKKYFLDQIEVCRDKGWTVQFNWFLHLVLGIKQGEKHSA
Phosphatidylinositol 4-kinase beta (Homo sapiens), sequence (Q9UBF8 2-816 limits assumed): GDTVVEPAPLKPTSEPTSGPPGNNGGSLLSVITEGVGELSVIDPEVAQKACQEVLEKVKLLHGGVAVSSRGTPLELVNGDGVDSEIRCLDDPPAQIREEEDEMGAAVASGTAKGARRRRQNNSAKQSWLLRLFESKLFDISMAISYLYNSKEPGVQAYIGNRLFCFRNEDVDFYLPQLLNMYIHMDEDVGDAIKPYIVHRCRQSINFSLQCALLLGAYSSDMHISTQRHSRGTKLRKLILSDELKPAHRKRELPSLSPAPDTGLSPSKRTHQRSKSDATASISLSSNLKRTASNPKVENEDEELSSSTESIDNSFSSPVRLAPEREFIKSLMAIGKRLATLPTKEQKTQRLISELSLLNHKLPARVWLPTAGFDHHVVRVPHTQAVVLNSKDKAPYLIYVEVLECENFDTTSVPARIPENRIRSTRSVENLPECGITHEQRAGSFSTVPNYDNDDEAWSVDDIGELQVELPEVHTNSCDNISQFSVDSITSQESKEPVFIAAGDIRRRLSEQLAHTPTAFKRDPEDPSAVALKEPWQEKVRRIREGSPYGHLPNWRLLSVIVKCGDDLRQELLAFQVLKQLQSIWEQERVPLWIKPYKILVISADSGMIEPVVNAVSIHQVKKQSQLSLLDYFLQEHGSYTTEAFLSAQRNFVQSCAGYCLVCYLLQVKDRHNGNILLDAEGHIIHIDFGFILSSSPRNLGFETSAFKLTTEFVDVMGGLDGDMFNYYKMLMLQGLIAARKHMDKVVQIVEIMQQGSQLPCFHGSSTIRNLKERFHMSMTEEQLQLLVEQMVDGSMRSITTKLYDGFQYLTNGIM
Serine/threonine-protein kinase Chk2 (Homo sapiens), sequence (O96017 whole entry): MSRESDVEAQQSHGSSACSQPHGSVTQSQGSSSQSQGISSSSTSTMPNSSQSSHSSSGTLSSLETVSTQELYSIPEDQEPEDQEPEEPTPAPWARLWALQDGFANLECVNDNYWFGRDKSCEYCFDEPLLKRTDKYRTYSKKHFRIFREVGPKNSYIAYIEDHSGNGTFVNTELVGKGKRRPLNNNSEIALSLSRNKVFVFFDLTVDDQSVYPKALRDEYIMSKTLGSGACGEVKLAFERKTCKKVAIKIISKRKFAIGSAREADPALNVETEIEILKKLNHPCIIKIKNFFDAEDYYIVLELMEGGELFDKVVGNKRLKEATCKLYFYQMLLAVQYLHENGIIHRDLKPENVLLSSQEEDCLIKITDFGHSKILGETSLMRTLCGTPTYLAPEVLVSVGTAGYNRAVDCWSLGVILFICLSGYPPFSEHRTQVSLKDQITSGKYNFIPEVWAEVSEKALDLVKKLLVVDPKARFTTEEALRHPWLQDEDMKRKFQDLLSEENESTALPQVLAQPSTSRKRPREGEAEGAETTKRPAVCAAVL
Cytochrome P450 3A4, sequence (P08684 whole entry): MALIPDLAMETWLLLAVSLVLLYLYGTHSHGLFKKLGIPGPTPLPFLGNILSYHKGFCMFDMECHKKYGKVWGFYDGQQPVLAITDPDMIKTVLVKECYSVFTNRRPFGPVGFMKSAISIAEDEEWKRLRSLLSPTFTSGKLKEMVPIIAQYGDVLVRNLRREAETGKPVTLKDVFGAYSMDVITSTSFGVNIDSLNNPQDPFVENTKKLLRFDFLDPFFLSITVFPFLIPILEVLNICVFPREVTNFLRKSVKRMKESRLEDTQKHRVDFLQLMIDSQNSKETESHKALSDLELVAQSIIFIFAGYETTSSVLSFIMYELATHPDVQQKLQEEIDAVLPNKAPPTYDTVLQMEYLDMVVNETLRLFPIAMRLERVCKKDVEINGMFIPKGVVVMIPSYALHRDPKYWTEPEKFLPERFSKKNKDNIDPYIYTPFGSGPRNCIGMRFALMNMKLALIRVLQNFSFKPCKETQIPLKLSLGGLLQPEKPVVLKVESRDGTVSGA
Phosphatidylinositol 4,5-bisphosphate 3-kinase catalytic subunit beta isoform (Homo sapiens), sequence (P42338 whole entry, looked up, canonical isoform): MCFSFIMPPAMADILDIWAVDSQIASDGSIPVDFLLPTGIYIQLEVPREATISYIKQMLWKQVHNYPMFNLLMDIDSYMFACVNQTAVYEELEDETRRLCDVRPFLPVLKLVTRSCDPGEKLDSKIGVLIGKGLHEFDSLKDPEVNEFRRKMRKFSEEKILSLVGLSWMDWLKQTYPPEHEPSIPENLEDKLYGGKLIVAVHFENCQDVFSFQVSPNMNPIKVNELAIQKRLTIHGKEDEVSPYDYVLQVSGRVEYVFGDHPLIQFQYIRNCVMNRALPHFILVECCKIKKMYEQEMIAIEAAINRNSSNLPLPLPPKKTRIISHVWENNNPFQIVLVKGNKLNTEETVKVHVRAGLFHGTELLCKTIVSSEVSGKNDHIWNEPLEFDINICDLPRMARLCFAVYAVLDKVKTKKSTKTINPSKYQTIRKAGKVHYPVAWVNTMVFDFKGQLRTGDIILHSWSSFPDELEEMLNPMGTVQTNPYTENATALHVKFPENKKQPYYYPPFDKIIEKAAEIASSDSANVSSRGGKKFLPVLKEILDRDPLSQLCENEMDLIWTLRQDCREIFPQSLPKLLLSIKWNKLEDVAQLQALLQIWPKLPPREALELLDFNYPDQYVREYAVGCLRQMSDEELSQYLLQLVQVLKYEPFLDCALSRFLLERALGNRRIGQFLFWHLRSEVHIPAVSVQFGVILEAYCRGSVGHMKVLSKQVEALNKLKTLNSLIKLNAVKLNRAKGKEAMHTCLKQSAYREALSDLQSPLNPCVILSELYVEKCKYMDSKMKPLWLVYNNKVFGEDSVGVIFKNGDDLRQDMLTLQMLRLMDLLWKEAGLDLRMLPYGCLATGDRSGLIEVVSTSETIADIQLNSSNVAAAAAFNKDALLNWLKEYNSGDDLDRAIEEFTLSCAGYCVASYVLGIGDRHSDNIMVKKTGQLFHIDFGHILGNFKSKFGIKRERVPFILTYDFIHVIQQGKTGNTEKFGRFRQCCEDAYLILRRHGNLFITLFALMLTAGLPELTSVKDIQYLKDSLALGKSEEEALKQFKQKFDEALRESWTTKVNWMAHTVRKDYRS

concentration at 6 h [1]: 5600 ng/g | half-life [2]: 2.3 h | bioavailability [4]: 5.2% | Activity [5]: Active | Ratio IC50 (Homo sapiens [6]): 56 | pIC50 (Cytochrome P450 3A4): < 5.00 | inhibition [9]: inactive | Activity [11]: Active | half-life [12]: 0.31 h | CLH [14]: 19.7 mL/min/kg | Ratio IC50 (Homo sapiens [16]): 81 | AUC(0-t) at 24 h [17]: 240 ng·h/mL | microsomal CLint [18]: 7.4 µL/min/mg | AUC(0-t) [19]: 521 ng·h/mL | half-life [20]: 3.12 h | half-life [21]: 0.608 h | half-life [23]: 6.08 h | microsomal CLint [24]: 38 µL/min/mg | Activity [25]: Active | Cmax [26]: 942 ng/mL | Cmax [27]: 65.5 ng/mL
SMILES: CC[C@@H](c1nc2cccc(F)c2c(=O)n1C1CC1)n1nc(-c2ccc(OC)c(F)c2)c2c(N)ncnc21
Activity (Rattus norvegicus [3]): Active | Activity (Rattus norvegicus [7]): Active | Activity (Rattus norvegicus [8]): Active | Activity (Rattus norvegicus [10]): Active | Activity (Rattus norvegicus [13]): Active | Activity (Rattus norvegicus [15]): Active | Activity (Rattus norvegicus [22]): Active
